≈ marks a conversion by molar mass, not a printed value. Calls of active or inactive are those of the source. No cut-off for these calls is given here.
Columns and labels:
U-251 = experiment: Cytotoxicity against human U251 cells assessed as growth inhibition at 10 uM after 48 hrs by SRB assay; assay type: functional; details: U-251, 48 h, read-out: GI
Outline: (§1)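 NCI-60 one-dose primary screen run by the NCI Drug Evaluation Branch across the full 60-line panel. Single high-dose treatment with 48 h continuous drug exposure. Cell growth estimated by sulforhodamine B protein staining. Results given as percent growth of treated cells and expressed as percentage growth inhibition.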

SNB-75 = experiment: Cytotoxicity against human SNB75 cells assessed as growth inhibition at 10 uM after 48 hrs by SRB assay; assay type: functional; details: SNB-75, 48 h, read-out: GI; outline: as §1
SF-268 = experiment: Cytotoxicity against human SF268 cells assessed as growth inhibition at 10 uM after 48 hrs by SRB assay; assay type: functional; details: SF-268, 48 h, read-out: GI; outline: as §1
PC-3 = experiment: Cytotoxicity against human PC3 cells assessed as growth inhibition at 10 uM after 48 hrs by SRB assay; assay type: functional; details: PC-3, 48 h, read-out: GI; outline: as §1
UACC-62 = experiment: Cytotoxicity against human UACC62 cells assessed as growth inhibition at 10 uM after 48 hrs by SRB assay; assay type: functional; details: UACC-62, 48 h, read-out: GI; outline: as §1
SK-MEL-5 = experiment: Cytotoxicity against human SK-MEL-5 cells assessed as growth inhibition at 10 uM after 48 hrs by SRB assay; assay type: functional; details: SK-MEL-5, 48 h, read-out: GI; outline: as §1
SK-MEL-2 = experiment: Cytotoxicity against human SK-MEL-2 cells assessed as growth inhibition at 10 uM after 48 hrs by SRB assay; assay type: functional; details: SK-MEL-2, 48 h, read-out: GI; outline: as §1
LOX IMVI = experiment: Cytotoxicity against human LOXIMVI cells assessed as growth inhibition at 10 uM after 48 hrs by SRB assay; assay type: functional; details: read-out: GI; outline: as §1
[1] = Cytotoxicity against human UO31 cells assessed as growth inhibition at 10 uM after 48 hrs by SRB assay; assay type: functional; details: UO-31, 48 h, read-out: GI; outline: as §1
SN12C = experiment: Cytotoxicity against human SN12C cells assessed as growth inhibition at 10 uM after 48 hrs by SRB assay; assay type: functional; details: read-out: GI; outline: as §1
A498 = experiment: Cytotoxicity against human A498 cells assessed as growth inhibition at 10 uM after 48 hrs by SRB assay; assay type: functional; details: A498, 48 h, read-out: GI; outline: as §1
SR = experiment: Cytotoxicity against human SR cells assessed as growth inhibition at 10 uM after 48 hrs by SRB assay; assay type: functional; details: read-out: GI; outline: as §1
RPMI-8226 = experiment: Cytotoxicity against human RPMI8226 cells assessed as growth inhibition at 10 uM after 48 hrs by SRB assay; assay type: functional; details: RPMI-8226, 48 h, read-out: GI; outline: as §1
MOLT-4 = experiment: Cytotoxicity against human MOLT4 cells assessed as growth inhibition at 10 uM after 48 hrs by SRB assay; assay type: functional; details: MOLT-4, 48 h, read-out: GI; outline: as §1
K562 = experiment: Cytotoxicity against human K562 cells assessed as growth inhibition at 10 uM after 48 hrs by SRB assay; assay type: functional; details: K562, 48 h, read-out: GI; outline: as §1
CCRF-CEM = experiment: Cytotoxicity against human CCRF-CEM cells assessed as growth inhibition at 10 uM after 48 hrs by SRB assay; assay type: functional; details: read-out: GI; outline: as §1
IGROV-1 = experiment: Cytotoxicity against human IGROV1 cells assessed as growth inhibition at 10 uM after 48 hrs by SRB assay; assay type: functional; details: IGROV-1, 48 h, read-out: GI; outline: as §1
T47D = experiment: Cytotoxicity against human T47D cells assessed as growth inhibition at 10 uM after 48 hrs by SRB assay; assay type: functional; details: read-out: GI; outline: as §1
MDA-MB-468 = experiment: Cytotoxicity against human MDA-MB-468 cells assessed as growth inhibition at 10 uM after 48 hrs by SRB assay; assay type: functional; details: MDA-MB-468, 48 h, read-out: GI; outline: as §1
[2] = Cytotoxicity against human NCI-ADR-RES cells assessed as growth inhibition at 10 uM after 48 hrs by SRB assay; assay type: functional; details: read-out: GI; outline: as §1
MCF7 = experiment: Cytotoxicity against human MCF7 cells assessed as growth inhibition at 10 uM after 48 hrs by SRB assay; assay type: functional; details: MCF7, 48 h, read-out: GI; outline: as §1
[3] = Cytotoxicity against human Hs578T cells assessed as growth inhibition at 10 uM after 48 hrs by SRB assay; assay type: functional; details: Hs-578T, read-out: GI; outline: as §1
SW-620 = experiment: Cytotoxicity against human SW620 cells assessed as growth inhibition at 10 uM after 48 hrs by SRB assay; assay type: functional; details: SW-620, 48 h, read-out: GI; outline: as §1
HT-29 = experiment: Cytotoxicity against human HT-29 cells assessed as growth inhibition at 10 uM after 48 hrs by SRB assay; assay type: functional; details: HT-29, 48 h, read-out: GI; outline: as §1
HCT-15 = experiment: Cytotoxicity against human HCT15 cells assessed as growth inhibition at 10 uM after 48 hrs by SRB assay; assay type: functional; details: HCT-15, 48 h, read-out: GI; outline: as §1
HCT-116 = experiment: Cytotoxicity against human HCT116 cells assessed as growth inhibition at 10 uM after 48 hrs by SRB assay; assay type: functional; details: HCT-116, 48 h, read-out: GI; outline: as §1
HCC 2998 = experiment: Cytotoxicity against human HCC2998 cells assessed as growth inhibition at 10 uM after 48 hrs by SRB assay; assay type: functional; details: HCC 2998, 48 h, read-out: GI; outline: as §1
NCI-H522 = experiment: Cytotoxicity against human NCI-H522 cells assessed as growth inhibition at 10 uM after 48 hrs by SRB assay; assay type: functional; details: NCI-H522, 48 h, read-out: GI; outline: as §1
NCI-H322M = experiment: Cytotoxicity against human NCI-H322M cells assessed as growth inhibition at 10 uM after 48 hrs by SRB assay; assay type: functional; details: read-out: GI; outline: as §1
NCI-H226 = experiment: Cytotoxicity against human NCI-H226 cells assessed as growth inhibition at 10 uM after 48 hrs by SRB assay; assay type: functional; details: NCI-H226, 48 h, read-out: GI; outline: as §1
HOP-92 = experiment: Cytotoxicity against human HOP92 cells assessed as growth inhibition at 10 uM after 48 hrs by SRB assay; assay type: functional; details: HOP-92, 48 h, read-out: GI; outline: as §1
Candida albicans [4] = experiment: Antifungal activity against Candida albicans ATCC 10231 assessed as growth inhibition at 1 mg/mL after 48 hrs by agar-cup diffusion method; assay type: functional; details: ATCC 10231, 48 h, read-out: DIZ
Outline: (§2)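 Agar-cup diffusion: 1 mL of 6 h broth culture seeded per 100 mL molten sterile agar at 45 °C and poured into plates. 8 mm cups cut, each filled with 0.1 mL of 1 mg/mL test solution. Incubated 37 °C for 24 h, 48 h for C. albicans. DMSO control per organism. Inhibition zone diameter in mm, mean of three measurements.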

Escherichia coli [5] = experiment: Antibacterial activity against Escherichia coli ATCC 25922 assessed as growth inhibition at 1 mg/mL after 24 hrs by agar-cup diffusion method; assay type: functional; details: ATCC 25922, 24 h, read-out: DIZ; outline: as §2
Bacillus spizizenii [6] = experiment: Antibacterial activity against Bacillus subtilis ATCC 6633 assessed as growth inhibition at 1 mg/mL after 24 hrs by agar-cup diffusion method; assay type: functional; details: ATCC 6633, 24 h, read-out: DIZ; outline: as §2
Aspergillus niger = experiment: Antifungal activity against Aspergillus niger assessed as growth inhibition at 1 mg/mL after 24 hrs by agar-cup diffusion method; assay type: functional, organism-based; outline: as §2
Candida albicans [7] = experiment: Fungicidal activity against Candida albicans ATCC 10231 after 18 hrs; assay type: functional; details: ATCC 10231, 18 h
Outline: (§3)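 Continuation of the broth-dilution MIC test. A loopful from each tube without visible growth spread on a quarter of a Mueller-Hinton agar plate and incubated 18 h. Lowest concentration giving no growth on subculture taken as the MBC.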

Candida albicans [8] = experiment: Antifungal activity against Candida albicans ATCC 10231 assessed as growth inhibition after 48 hrs by two-fold serial dilution assay; assay type: functional; details: ATCC 10231, 48 h
Outline: (§4)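 Twofold serial broth dilution run on compounds giving inhibition zones of 13 mm or more. Organisms pre-grown in suitable broth at 37 °C, 24 h for bacteria and 48 h for fungi. Dilution series 200, 100, 50, 25, 12.5, 6.25. Each 5 mL tube inoculated with 0.1 mL and incubated 37 °C for 48 h. Tubes scored for presence or absence of growth.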

Pseudomonas aeruginosa [9] = experiment: Bactericidal activity against Pseudomonas aeruginosa ATCC 27853 after 18 hrs; assay type: functional; details: ATCC 27853, 18 h; outline: as §3
Pseudomonas aeruginosa [10] = experiment: Antibacterial activity against Pseudomonas aeruginosa ATCC 27853 assessed as growth inhibition after 48 hrs by two-fold serial dilution assay; assay type: functional; details: ATCC 27853, 48 h; outline: as §4
Escherichia coli [11] = experiment: Bactericidal activity against Escherichia coli ATCC 25922 after 18 hrs; assay type: functional; details: ATCC 25922, 18 h; outline: as §3
Escherichia coli [12] = experiment: Antibacterial activity against Escherichia coli ATCC 25922 assessed as growth inhibition after 48 hrs by two-fold serial dilution assay; assay type: functional; details: ATCC 25922, 48 h; outline: as §4
Bacillus spizizenii [13] = experiment: Bactericidal activity against Bacillus subtilis ATCC 6633 after 18 hrs; assay type: functional; details: ATCC 6633, 18 h; outline: as §3
Bacillus spizizenii [14] = experiment: Antibacterial activity against Bacillus subtilis ATCC 6633 assessed as growth inhibition after 48 hrs by two-fold serial dilution assay; assay type: functional; details: ATCC 6633, 48 h; outline: as §4
Staphylococcus aureus [15] = experiment: Bactericidal activity against Staphylococcus aureus ATCC 6538 after 18 hrs; assay type: functional; details: ATCC 6538, 18 h; outline: as §3
Staphylococcus aureus [16] = experiment: Antibacterial activity against Staphylococcus aureus ATCC 6538 assessed as growth inhibition after 48 hrs by two-fold serial dilution assay; assay type: functional; details: ATCC 6538, 48 h; outline: as §4
Staphylococcus aureus [17] = experiment: Antibacterial activity against Staphylococcus aureus ATCC 6538 assessed as growth inhibition at 1 mg/mL after 24 hrs by agar-cup diffusion method; assay type: functional; details: ATCC 6538, 24 h, read-out: DIZ; outline: as §2
Pseudomonas aeruginosa [18] = experiment: Antibacterial activity against Pseudomonas aeruginosa ATCC 27853 assessed as growth inhibition at 1 mg/mL after 24 hrs by agar-cup diffusion method; assay type: functional; details: ATCC 27853, 24 h, read-out: DIZ; outline: as §2

Cc1nc(N)sc1C(=O)NCCO
inhibition of growth at 10 µM (U-251): < 10% | inhibition of growth at 10 µM (SNB-75): < 10% | inhibition of growth at 10 µM (SF-268): 2.48% | inhibition of growth at 10 µM (PC-3): < 10% | inhibition of growth at 10 µM (UACC-62): 7.33% | inhibition of growth at 10 µM (SK-MEL-5): < 10% | inhibition of growth at 10 µM (SK-MEL-2): 87.4% | inhibition of growth at 10 µM (LOX IMVI): < 10% | inhibition of growth at 10 µM [1]: 20% | inhibition of growth at 10 µM (SN12C): < 10% | inhibition of growth at 10 µM (A498): < 10% | inhibition of growth at 10 µM (SR): < 10% | inhibition of growth at 10 µM (RPMI-8226): < 10% | inhibition of growth at 10 µM (MOLT-4): < 10% | inhibition of growth at 10 µM (K562): < 10% | inhibition of growth at 10 µM (CCRF-CEM): 40% | inhibition of growth at 10 µM (IGROV-1): < 10% | inhibition of growth at 10 µM (T47D): < 10% | inhibition of growth at 10 µM (MDA-MB-468): 3.17% | inhibition of growth at 10 µM [2]: < 10% | inhibition of growth at 10 µM (MCF7): 2.13% | inhibition of growth at 10 µM [3]: < 10% | inhibition of growth at 10 µM (SW-620): < 10% | inhibition of growth at 10 µM (HT-29): < 10% | inhibition of growth at 10 µM (HCT-15): < 10% | inhibition of growth at 10 µM (HCT-116): 2.49% | inhibition of growth at 10 µM (HCC 2998): < 10% | inhibition of growth at 10 µM (NCI-H522): 65.4% | inhibition of growth at 10 µM (NCI-H322M): < 10% | inhibition of growth at 10 µM (NCI-H226): 3.91% | inhibition of growth at 10 µM (HOP-92): 82.1%

Cc1ccc(NC(=S)Nc2nc(C)c(C(=O)NN)s2)cc1
zone of inhibition at 1000 µg/mL (Candida albicans [4]): > 13 mm | zone of inhibition at 1000 µg/mL (Escherichia coli [5]): > 13 mm | zone of inhibition at 1000 µg/mL (Bacillus spizizenii [6]): > 13 mm | growth inhibition (GI) (Aspergillus niger): inactive | MFC (Candida albicans [7]): 100 µg/mL (≈ 311 µM) | MIC (Candida albicans [8]): 100 µg/mL (≈ 311 µM) | MBC (Pseudomonas aeruginosa [9]): 100 µg/mL (≈ 311 µM) | MIC (Pseudomonas aeruginosa [10]): 50 µg/mL (≈ 156 µM) | MBC (Escherichia coli [11]): 100 µg/mL (≈ 311 µM) | MIC (Escherichia coli [12]): 100 µg/mL (≈ 311 µM) | MBC (Bacillus spizizenii [13]): 50 µg/mL (≈ 156 µM) | MIC (Bacillus spizizenii [14]): 50 µg/mL (≈ 156 µM) | MBC (Staphylococcus aureus [15]): 25 µg/mL (≈ 77.8 µM) | MIC (Staphylococcus aureus [16]): 25 µg/mL (≈ 77.8 µM) | zone of inhibition at 1000 µg/mL (Staphylococcus aureus [17]): > 13 mm | zone of inhibition at 1000 µg/mL (Pseudomonas aeruginosa [18]): > 13 mm
